Where no end group is shown, it is not given here. The star is where a group is joined. αGalNAc = CC(=O)N[C@@H]1[C@@H](O)[C@@H](O)[C@@H](CO)O[C@@H]1*
Assays:
[1] = molecular target: T1, recombinant Bauhinia forficata lectin (BfL) (Bauhinia forficata, UniProt P86993); experiment: glyco-antigen microarray binding of BfL, apparent Kd; settings: for RFUmax: carbohydrate array, maximum signal of the binding curve
T1 sequence (P86993 1-233): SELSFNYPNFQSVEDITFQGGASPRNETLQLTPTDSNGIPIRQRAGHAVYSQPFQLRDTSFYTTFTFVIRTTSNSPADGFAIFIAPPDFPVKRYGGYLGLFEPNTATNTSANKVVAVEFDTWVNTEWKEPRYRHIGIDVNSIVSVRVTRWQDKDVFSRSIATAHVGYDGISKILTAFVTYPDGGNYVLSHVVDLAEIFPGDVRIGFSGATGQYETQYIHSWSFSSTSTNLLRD
Summary of the method: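 His6-tagged lectin expressed in E. coli, refolded from inclusion bodies, and gel-filtered in 50 mM Hepes pH 7.5, 150 mM NaCl. Glycans on BSA or HSA (neoglycoproteins), some at high and low density. Arrays blocked overnight at 4 °C in 3% BSA TBS. Lectin dilutions in 1% BSA TBS with 2 mM CaCl2 and 0.05% Tween-20, duplicate wells, 2 h at 37 °C. Detected with anti-His then DyLight549 anti-mouse IgG. Fluorescence averaged, log2-transformed, apparent Kd fitted from binding curves.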

[2] = molecular target: T2, recombinant Bauhinia forficata lectin (BfL-His6) (Bauhinia forficata, UniProt P86993 1-233); experiment: peptide or protein array
T2 sequence: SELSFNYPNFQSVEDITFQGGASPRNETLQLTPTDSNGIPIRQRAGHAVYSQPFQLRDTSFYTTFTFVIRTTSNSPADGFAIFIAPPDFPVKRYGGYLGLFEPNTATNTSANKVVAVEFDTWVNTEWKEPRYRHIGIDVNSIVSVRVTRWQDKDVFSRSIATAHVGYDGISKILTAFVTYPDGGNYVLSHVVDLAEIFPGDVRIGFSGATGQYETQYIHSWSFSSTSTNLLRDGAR

[3] = molecular target: all forms of the Tn antigen (Tn glycopeptides, 55 array components); experiment: peptide or protein array
Ac-A-Tn(Thr)-S-G - 05 = molecular target: T3, Ac-A-Tn(Thr)-S-G - 05; experiment: peptide or protein array
T3 sequence (peptide, N-terminal acetyl; Tn (GalNAc α-linked) on the second residue (Thr)): ATSG

Ac-S-Tn(Ser)-S-G - 04 = molecular target: T4, Ac-S-Tn(Ser)-S-G - 04; experiment: peptide or protein array
T4 sequence (peptide, N-terminal acetyl; Tn (GalNAc α-linked) on the second residue (Ser)): SSSG

[4] = molecular target: ovine submaxillary mucin (ovine); experiment: peptide or protein array
Ac-S-Tn(Ser)-S-G - 22 = molecular target: T5, Ac-S-Tn(Ser)-S-G - 22; experiment: peptide or protein array
T5 sequence (peptide, N-terminal acetyl; Tn (GalNAc α-linked) on the second residue (Ser)): SSSG

Ac-S-Thr(F1α)-S-G - 18 = molecular target: T6, Ac-S-Thr(F1α)-S-G - 18; experiment: peptide or protein array
T6 sequence (peptide, N-terminal acetyl; F1α (Galβ1-4GlcNAcβ1-6GalNAcα1-) on the second residue (Thr)): STSG

Ac-S-Tn(Thr)-S-G - 04 = molecular target: T7, Ac-S-Tn(Thr)-S-G - 04; experiment: peptide or protein array
T7 sequence (peptide, N-terminal acetyl; Tn (GalNAc α-linked) on the second residue (Thr)): STSG

Ac-S-Ser(core 5)-S-G-18 = molecular target: T8, Ac-S-Ser(core 5)-S-G-18; experiment: peptide or protein array
T8 sequence (peptide, N-terminal acetyl; core 5 (GalNAcα1-3GalNAcα1-) on the second residue (Ser)): SSSG

rabbit erythrocytes = settings: natural BfL from seeds; cited from earlier work
[5] = tested on: melanoma LOX IMVI cell line; experiment: NCI-60 One Dose Assay; type: cell-based, human; settings: 1.85 μM, SRB assay, 5% serum, average of two experiments
Summary of the method: (§1)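 Recombinant His-tagged test lectin, refolded from E. coli inclusion bodies, was gel-filtered into 50 mM Hepes pH 7.5, 150 mM NaCl before use. NCI DTP ran a one-dose screen at 1.85 μM following its published protocols. Read-out was SRB colorimetric total protein in non-lysed cells. Growth percent is relative to drug-free medium, averaged over two experiments.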

[6] = tested on: normal and several types of cancer cells; settings: natural BfL from seeds; cited from earlier work
[7] = tested on: human erythrocytes originating from all blood types; settings: natural BfL from seeds; cited from earlier work
[8] = solubility of recombinant BfL; type: physicochemical
Summary of the method: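 Recombinant His6-tagged lectin was expressed in bacteria, recovered from inclusion bodies and refolded at 5 °C. It was then dialysed overnight against 50 mM Tris-HCl pH 7.5, 0.2 M NaCl, 1 mM CaCl2, and concentrated to 8-10 mg/ml at room temperature for storage at −80 °C. The preceding purification and refolding steps were run at 5 °C.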

[9] = tested on: human cancer cell lines of the NCI-60 panel; experiment: NCI-60 Human Tumor Cell Lines Screen, One Dose Assay; type: cell-based; settings: 1.85 μM
Summary of the method: as §1

[10] = tested on: MCF7 human breast cancer cell line; settings: natural BfL from seeds; after 72 hours at 2.5 µM; cited from earlier work

Work on “-G-V-T-S-A-P-D-T-R-P-A-P-G-S- Tn(Thr)-A-P-P-A (GVTSAPDTRPAPGST(αGalNAc)APPA; also: conjugated to albumin carrier (BSA or HSA)) [Muc1-Tn15]” yielded an RFUmax [1] of 17917 RFU.

With “Ac-S-Tn(Ser)-V-G-13: Tn glycopeptide on BSA or HSA, array component (Ac-SS(αGalNAc)VG; also: on BSA or HSA carrier)” the RFUmax [1] was 17255 RFU.

“AzHex-P-D-Tn(Thr)-R-P-NH2-07: Tn glycopeptide on BSA or HSA, array component (AzHex-PDT(αGalNAc)RP-NH2; also: on BSA or HSA carrier)” gave an RFUmax [1] of 15559 RFU.

With GalNAcα1-3(Fucα1-2)Gal [BG-A -19] the RFUmax [1] was 15700 RFU.

For GalNAcα1-3Gal [GalNAcα1-3Gal - 17], the “binding of BfL on glycan microarray (in words)” value (shortened to “binding of BfL”) [1] was “strong binding” and the RFUmax [1] was 17826 RFU.

For “GalNAcα1-3GalNAcα1-Ser (Ac-SSSG; not fully specified (residue 2); also: on BSA or HSA carrier) [Ac-S-Ser(core 5)-S-G-18]”, the “binding of BfL” value [1] was “good binder” and the RFUmax [1] was 18580 RFU.

With “GalNAcα1-3GalNAcβ1-3Galα1-4Galβ [Forssman Tetra-BSA - 13]” the “binding of BfL” value [1] was “strong binding” and the RFUmax [1] was 18518 RFU.

With GalNAcα1-6Galβ [GalNAcα1-6Galβ - 22] the “binding of BfL” value [1] was “strong binding” and the RFUmax [1] was 19055 RFU.

In the case of GalNAcβ1-3Galα1-3Galβ [iGb4], the “binding of BfL” value [1] is reported as “strong binding”.

For “GalNAcβ1-3Galα1-4Galβ1-4GlcNAcβ [Gb4 - 09]”, the “binding of BfL” value [1] was “strong binding”, the RFUmax [1] was 14003 RFU and the Kd ([1]; read-out: App Kd, apparent Kd, multivalent avidity on carbohydrate array) was 0.68 nM.

For GalNAcβ1-4Galβ [GA2di - 37], the “binding of BfL” value [1] was “strong binding” and the RFUmax [1] was 17241 RFU.

With GalNAcβ1-4GlcNAcβ [LDN-Sp - 14] the “binding of BfL” value [1] was “strong binding” and the RFUmax [1] was 18291 RFU.

For “Galβ1-4GlcNAcβ1-6GalNAcα1-Thr (Ac-ST(Galβ1‑4GlcNAcβ1‑6GalNAcα1)SG; also: on BSA or HSA carrier) [Ac-S-Thr(F1α)-S-G - 18]”, the RFUmax [1] was 17214 RFU.

B1: AzHex-P-D-Tn(Thr)-R-P-NH2-07 (peptide)
peptide: AzHex-PDT(αGalNAc)RP-NH2
B1 gave a Kd [2] of 1.25 nM.

B2: recombinant Bauhinia forficata lectin (BfL-His6) (natural protein)
chain: T2 sequence
B2 gave a Kd [3] of 0.4 to 1.2 nM, a Kd (Ac-A-Tn(Thr)-S-G - 05) of 0.63 nM and a Kd (Ac-S-Tn(Ser)-S-G - 04) of 0.75 nM. For the same molecule, the Kd [4] was 10.7 nM, the Kd (Ac-S-Tn(Ser)-S-G - 22) was 0.65 nM and the Kd (Ac-S-Thr(F1α)-S-G - 18) was 2.51 nM. For the same molecule, the Kd (Ac-S-Tn(Thr)-S-G - 04) was 0.71 nM and the Kd (Ac-S-Ser(core 5)-S-G-18) was 1.02 nM.

B3: BfL: recombinant Bauhinia forficata lectin expressed in E. coli and refolded, non-glycosylated, C-terminal His6 tag, dimeric (protein)
chain: T2 sequence
modifications: left off: His6, C-terminal, kept
For B3, the “concentration that agglutinates erythrocytes” value (rabbit erythrocytes) is listed as ≥ 1 µg/mL, the growth inhibition [5] is listed as “over 95%” and the “cytotoxicity (in words)” value [6] is listed as “non-cytotoxic”. For the same molecule, the “concentration that agglutinates erythrocytes” value [7] was ≥ 1 µg/mL, the “solubility (in words)” value ([8]; 5 °C, compared with room temperature) was “decreases” and the solubility ([8]; room temperature) was 8 to 10 mg/mL. For the same molecule, the cytotoxic effects [9] was “No cytotoxic effects”, the “growth inhibition, strong effect, five cell lines” value ([9]; observed for five cell lines of different cancers) was > 50% and the “cell lines not inhibited” value ([9]; share of the cell lines of the panel) was “About 50%”. The inhibition of viability [10] was 35%.

B4: Ac-A-P-G-S-Tn(Thr)-A-P-P-A-G-03 (peptide)
peptide: Ac-APGST(αGalNAc)APPAG
With B4 the Kd [2] was 0.65 nM.

Source: paper PMC6257985 (The FEBS journal, 2017)
